These results are taken from ChEMBL document CHEMBL5653631, “A Potent and Selective ULK1 Inhibitor Suppresses Autophagy and Sensitizes Cancer Cells to Nutrient Stress” (iScience, 2018).

Assay [1] deals with Wee1-like protein kinase 2 (Homo sapiens) (UniProt P0C1S8). Description: Inhibition of human recombinant Wee1B at 40 nM related to control ULK1.
The target in assay [2] is T1, Serine/threonine-protein kinase DCLK3 (Homo sapiens) (UniProt Q9C098).
T1 sequence (whole entry): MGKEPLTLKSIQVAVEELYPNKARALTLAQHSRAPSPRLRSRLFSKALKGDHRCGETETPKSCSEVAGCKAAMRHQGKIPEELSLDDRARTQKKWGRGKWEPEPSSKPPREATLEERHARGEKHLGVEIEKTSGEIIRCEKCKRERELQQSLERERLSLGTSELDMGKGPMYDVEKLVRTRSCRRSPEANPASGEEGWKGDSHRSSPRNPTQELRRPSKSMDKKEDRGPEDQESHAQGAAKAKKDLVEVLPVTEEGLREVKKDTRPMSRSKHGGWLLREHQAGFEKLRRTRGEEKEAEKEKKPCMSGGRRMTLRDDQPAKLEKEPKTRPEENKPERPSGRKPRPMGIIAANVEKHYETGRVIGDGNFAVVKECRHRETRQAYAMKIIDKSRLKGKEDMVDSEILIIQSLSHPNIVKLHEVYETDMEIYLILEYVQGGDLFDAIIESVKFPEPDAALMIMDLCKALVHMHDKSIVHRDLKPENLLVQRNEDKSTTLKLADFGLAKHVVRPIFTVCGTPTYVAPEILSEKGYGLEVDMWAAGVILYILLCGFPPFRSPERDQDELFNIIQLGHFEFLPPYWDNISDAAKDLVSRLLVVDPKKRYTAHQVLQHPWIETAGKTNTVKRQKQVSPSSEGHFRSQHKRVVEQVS
Nature of the assay: Inhibition of human recombinant DCAMKL3 at 40 nM related to control ULK1.

The target in assay [3] is Platelet-derived growth factor receptor beta (Homo sapiens) (UniProt P09619). Nature of the assay: Inhibition of human recombinant PDGFRb at 40 nM related to control ULK1.
Sequence of Platelet-derived growth factor receptor beta (Homo sapiens) (P09619 whole entry): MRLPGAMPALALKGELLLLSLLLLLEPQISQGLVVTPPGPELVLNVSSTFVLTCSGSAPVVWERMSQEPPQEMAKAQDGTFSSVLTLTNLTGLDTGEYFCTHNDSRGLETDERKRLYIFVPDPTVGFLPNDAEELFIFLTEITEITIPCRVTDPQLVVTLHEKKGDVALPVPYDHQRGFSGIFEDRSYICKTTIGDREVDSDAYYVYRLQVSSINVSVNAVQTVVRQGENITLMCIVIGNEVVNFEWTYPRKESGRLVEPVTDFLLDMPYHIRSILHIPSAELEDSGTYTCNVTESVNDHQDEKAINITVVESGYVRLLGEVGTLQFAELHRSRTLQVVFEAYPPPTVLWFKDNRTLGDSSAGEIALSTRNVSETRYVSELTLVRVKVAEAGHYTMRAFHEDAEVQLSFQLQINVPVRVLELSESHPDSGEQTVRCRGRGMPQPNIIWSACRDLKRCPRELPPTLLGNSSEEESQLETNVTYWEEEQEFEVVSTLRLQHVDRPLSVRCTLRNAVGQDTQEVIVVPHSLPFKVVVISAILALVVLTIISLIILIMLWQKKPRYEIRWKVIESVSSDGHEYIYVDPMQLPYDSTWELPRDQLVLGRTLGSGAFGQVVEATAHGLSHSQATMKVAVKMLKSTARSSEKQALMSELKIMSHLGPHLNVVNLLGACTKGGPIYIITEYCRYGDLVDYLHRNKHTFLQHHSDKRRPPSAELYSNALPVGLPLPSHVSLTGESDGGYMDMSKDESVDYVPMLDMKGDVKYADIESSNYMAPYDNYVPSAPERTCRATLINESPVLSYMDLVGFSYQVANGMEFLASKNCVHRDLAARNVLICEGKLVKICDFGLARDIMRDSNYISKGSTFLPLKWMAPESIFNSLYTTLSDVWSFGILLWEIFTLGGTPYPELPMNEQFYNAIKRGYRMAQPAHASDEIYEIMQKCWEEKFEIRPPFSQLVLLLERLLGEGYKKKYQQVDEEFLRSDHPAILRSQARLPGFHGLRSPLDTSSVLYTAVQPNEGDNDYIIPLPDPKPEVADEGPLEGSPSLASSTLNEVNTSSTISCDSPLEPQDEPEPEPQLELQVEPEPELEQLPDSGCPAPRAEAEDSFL
The target of assay [4] is T2, NUAK family SNF1-like kinase 1 (Homo sapiens) (UniProt O60285).
T2 sequence (whole entry): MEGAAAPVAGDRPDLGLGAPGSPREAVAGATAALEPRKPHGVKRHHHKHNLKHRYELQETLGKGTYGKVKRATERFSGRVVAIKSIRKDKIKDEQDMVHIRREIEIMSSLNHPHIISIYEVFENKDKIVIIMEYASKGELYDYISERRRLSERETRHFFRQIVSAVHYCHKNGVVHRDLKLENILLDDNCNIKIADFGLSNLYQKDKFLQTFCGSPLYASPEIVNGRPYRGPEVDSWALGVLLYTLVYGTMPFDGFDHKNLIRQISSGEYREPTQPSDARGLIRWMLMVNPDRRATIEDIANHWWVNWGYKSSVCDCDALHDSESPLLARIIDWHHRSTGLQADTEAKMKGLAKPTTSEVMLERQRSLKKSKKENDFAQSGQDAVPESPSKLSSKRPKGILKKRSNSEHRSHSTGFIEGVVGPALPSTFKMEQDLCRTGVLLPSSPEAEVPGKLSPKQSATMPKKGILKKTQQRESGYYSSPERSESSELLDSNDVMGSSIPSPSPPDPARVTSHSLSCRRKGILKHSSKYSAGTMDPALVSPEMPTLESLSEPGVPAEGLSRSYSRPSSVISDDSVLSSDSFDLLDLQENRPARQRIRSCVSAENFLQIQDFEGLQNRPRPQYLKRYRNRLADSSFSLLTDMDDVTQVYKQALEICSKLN
Nature of the assay: Inhibition of human recombinant NuaK1 at 500 nM related to control ULK1.

The target of assay [5] is Calcium/calmodulin-dependent protein kinase type 1 (Homo sapiens) (UniProt Q14012). Description: Inhibition of human recombinant CaMK1a at 500 nM related to control ULK1.
Sequence of Calcium/calmodulin-dependent protein kinase type 1 (Homo sapiens) (Q14012 whole entry, looked up): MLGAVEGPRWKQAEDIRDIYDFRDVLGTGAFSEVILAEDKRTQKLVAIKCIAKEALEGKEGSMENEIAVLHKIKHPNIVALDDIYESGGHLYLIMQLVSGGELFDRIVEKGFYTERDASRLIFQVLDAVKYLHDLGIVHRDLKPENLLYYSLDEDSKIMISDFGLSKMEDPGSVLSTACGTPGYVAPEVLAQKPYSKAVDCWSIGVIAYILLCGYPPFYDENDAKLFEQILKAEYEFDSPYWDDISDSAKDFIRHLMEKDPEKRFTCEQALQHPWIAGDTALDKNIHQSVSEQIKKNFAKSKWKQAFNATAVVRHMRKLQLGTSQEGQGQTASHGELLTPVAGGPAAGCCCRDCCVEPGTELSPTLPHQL
Assay [6] concerns the target Serine/threonine-protein kinase 38-like (Homo sapiens) (UniProt Q9Y2H1). Description: Inhibition of human recombinant NDR2 at 500 nM related to control ULK1.
Assay [7] concerns the target Protein kinase C iota type (Homo sapiens) (UniProt P41743). Description: Inhibition of human recombinant PKCi at 15 nM in presence of ATP by radiometric assay relative to control.
For assay [8], the target named is Tau-tubulin kinase 1 (Homo sapiens) (UniProt Q5TCY1). Nature of the assay: Inhibition of human recombinant TTBK1 at 15 nM in presence of ATP by radiometric assay relative to control.
Sequence of Tau-tubulin kinase 1 (Homo sapiens) (Q5TCY1 whole entry): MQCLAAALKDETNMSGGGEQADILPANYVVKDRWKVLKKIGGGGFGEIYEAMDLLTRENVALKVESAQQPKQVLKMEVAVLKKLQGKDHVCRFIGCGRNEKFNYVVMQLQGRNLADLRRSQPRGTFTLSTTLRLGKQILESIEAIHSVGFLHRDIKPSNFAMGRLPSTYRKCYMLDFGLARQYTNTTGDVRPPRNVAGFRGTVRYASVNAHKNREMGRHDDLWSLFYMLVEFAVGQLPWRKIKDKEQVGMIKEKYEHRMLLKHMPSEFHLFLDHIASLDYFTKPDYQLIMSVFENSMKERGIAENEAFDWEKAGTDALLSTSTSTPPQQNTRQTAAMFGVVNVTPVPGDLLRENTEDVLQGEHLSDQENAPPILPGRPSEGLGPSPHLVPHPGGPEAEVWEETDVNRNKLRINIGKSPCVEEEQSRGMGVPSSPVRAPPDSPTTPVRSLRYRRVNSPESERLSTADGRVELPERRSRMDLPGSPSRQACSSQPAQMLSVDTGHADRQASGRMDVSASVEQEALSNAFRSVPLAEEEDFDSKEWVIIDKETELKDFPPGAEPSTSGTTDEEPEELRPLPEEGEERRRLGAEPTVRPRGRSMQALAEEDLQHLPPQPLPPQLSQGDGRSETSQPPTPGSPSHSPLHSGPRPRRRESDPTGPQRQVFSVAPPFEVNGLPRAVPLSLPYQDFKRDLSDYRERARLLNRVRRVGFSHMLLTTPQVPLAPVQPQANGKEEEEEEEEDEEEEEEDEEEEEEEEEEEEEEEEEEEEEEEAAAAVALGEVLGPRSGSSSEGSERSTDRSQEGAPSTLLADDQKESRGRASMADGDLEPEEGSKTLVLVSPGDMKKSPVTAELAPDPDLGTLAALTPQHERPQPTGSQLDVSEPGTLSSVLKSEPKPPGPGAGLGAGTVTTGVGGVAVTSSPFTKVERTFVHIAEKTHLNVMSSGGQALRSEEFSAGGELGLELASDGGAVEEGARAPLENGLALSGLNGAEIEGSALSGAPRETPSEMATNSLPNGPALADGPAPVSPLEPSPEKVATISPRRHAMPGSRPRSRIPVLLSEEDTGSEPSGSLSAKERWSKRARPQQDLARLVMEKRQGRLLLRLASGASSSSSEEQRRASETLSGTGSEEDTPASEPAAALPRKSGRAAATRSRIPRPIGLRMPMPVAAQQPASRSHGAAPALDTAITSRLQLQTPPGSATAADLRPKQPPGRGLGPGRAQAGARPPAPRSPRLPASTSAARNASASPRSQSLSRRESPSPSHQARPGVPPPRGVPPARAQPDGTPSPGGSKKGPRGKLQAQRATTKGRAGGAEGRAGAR
Assay [9] has as its target Aurora kinase B (Homo sapiens) (UniProt Q96GD4). Description: Inhibition of human recombinant AurB at 15 nM in presence of ATP by radiometric assay relative to control. The essentials: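 Part of a radiometric in vitro activity panel of 327 recombinant human kinases. Each kinase was tested in duplicate at one inhibitor concentration. Activity remaining was expressed as a percentage of the vehicle control, and percent inhibition was taken as 100 minus that value.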

Assay [10] addresses T3, Tyrosine-protein kinase Mer (Homo sapiens) (UniProt Q12866).
T3 sequence (whole entry): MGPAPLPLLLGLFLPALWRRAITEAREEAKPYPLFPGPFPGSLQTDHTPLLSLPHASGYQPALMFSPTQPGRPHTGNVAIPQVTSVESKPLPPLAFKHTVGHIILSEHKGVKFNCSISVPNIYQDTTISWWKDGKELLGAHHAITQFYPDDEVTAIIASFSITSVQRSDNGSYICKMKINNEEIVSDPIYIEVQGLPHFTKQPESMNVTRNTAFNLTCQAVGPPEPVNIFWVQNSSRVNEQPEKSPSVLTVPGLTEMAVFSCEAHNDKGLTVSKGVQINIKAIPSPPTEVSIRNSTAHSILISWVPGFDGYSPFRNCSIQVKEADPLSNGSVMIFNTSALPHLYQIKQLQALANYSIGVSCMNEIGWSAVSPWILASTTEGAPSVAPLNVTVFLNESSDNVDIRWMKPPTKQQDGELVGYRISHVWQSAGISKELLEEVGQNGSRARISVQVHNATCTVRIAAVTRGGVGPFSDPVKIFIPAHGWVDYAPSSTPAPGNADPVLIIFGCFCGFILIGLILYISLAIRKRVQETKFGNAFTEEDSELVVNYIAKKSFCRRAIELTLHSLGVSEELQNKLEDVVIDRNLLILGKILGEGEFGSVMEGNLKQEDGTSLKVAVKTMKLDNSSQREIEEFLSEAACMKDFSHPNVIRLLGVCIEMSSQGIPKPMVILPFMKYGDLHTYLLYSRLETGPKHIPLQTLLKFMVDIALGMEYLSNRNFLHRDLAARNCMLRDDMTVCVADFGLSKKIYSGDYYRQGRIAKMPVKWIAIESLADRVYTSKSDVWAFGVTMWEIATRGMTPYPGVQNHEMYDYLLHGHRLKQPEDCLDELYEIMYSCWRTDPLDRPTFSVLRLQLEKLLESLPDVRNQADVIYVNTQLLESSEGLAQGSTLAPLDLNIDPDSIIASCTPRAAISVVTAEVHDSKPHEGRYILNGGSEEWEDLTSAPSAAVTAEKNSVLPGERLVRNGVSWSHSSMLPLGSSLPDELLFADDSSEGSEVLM
Description: Inhibition of human recombinant MER at 15 nM in presence of ATP by radiometric assay relative to control.

SMILES strings stand for the structures.

Sequence of Serine/threonine-protein kinase 38-like (Homo sapiens) (Q9Y2H1 2-464 limits assumed): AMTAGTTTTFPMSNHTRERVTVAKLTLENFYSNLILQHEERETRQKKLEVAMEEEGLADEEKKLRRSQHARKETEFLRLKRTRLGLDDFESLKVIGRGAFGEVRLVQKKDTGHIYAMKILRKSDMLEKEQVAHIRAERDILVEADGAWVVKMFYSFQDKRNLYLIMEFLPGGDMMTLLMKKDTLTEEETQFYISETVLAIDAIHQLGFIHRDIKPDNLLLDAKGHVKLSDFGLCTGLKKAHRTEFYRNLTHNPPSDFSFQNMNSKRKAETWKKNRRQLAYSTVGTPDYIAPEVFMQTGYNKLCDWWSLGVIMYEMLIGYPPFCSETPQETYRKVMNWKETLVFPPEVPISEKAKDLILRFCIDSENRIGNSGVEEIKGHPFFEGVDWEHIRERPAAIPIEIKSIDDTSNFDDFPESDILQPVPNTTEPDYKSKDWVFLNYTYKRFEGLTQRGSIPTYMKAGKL
Sequence of Wee1-like protein kinase 2 (Homo sapiens) (P0C1S8 whole entry, looked up): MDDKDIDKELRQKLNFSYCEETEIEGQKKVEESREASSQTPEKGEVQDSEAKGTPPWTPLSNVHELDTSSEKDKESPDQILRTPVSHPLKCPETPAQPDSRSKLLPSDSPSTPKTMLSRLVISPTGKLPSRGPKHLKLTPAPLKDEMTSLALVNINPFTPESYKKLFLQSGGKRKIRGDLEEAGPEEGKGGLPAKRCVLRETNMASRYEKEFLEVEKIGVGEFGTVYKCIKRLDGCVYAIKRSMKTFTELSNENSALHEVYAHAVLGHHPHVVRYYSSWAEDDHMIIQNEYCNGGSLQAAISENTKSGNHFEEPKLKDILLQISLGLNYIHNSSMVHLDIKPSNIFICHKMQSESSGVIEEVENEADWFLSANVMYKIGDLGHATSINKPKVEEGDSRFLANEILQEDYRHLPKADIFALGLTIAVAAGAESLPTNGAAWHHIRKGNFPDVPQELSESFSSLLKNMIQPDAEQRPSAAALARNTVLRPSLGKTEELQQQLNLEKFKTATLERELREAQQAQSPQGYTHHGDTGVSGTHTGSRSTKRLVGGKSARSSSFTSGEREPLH
Sequence of Protein kinase C iota type (Homo sapiens) (P41743 whole entry, looked up): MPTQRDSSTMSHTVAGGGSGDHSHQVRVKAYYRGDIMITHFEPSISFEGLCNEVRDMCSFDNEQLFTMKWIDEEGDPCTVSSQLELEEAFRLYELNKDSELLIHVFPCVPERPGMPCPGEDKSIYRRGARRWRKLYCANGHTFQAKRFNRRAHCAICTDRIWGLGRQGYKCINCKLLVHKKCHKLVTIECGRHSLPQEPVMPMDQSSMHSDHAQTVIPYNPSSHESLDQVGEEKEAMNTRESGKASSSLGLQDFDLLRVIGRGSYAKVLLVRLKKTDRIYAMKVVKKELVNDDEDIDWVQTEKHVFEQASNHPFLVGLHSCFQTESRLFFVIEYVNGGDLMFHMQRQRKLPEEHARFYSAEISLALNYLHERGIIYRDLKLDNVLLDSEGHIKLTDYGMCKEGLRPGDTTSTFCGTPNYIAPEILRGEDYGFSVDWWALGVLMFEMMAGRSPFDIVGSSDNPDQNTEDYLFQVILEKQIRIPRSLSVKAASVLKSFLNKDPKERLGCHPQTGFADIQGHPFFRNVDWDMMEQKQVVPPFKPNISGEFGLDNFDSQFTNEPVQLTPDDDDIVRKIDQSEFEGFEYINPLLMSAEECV
Sequence of Aurora kinase B (Homo sapiens) (Q96GD4 whole entry): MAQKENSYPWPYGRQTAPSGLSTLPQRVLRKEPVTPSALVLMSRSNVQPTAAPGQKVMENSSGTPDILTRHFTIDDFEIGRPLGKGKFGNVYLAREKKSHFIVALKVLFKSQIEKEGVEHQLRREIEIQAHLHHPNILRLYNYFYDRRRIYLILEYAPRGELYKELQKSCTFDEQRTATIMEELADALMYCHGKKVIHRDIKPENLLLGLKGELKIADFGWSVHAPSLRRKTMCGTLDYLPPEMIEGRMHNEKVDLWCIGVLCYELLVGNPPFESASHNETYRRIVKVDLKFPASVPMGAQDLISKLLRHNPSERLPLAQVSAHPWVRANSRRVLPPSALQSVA

On to `O=C(N[C@@H](C1CC1)C(F)(F)F)c1cc(-c2cnn3cc(-c4ccc(F)cc4)cnc23)cs1`, for which the fold change (FC) came out at 0 in [1], 0.03 in [2] and 0.07 in assay [3].

`CNC(=O)c1ccccc1Oc1nc(Nc2cc(OC)c(OC)c(OC)c2)ncc1Br`: the fold change (FC) was found to be 0.96 in [4], 0 in [5] and 0.2 in assay [6].

In the case of `CC(C)[C@H](NC(=O)c1cc(-c2cnn3cc(-c4ccc(OCCN5CCCCC5)cc4)cnc23)cs1)C(F)(F)F`, the inhibition was 4% in [7], 0% in assay [8], 18% in assay [9] and 34% in assay [10].

The term inhibition denotes the change of the read-out against control, counted positive when it falls.
